Source: paper PMC8317952 (ACS catalysis, 2020)
Several values for one entry are separate records, joined by “and”; a condition that tells them apart may be missing. Equal entries are not always repeated. Structures can show the parent of a compound that is named as a salt. Where two headings read alike, the source gives them in different places.

Experiments:
[1] = test system: mutants of P450BM-3; conditions: cited from earlier work
[2] = target: T1, P450BM-3 (Priestia megaterium, UniProt P14779); type: binding, Bacillus megaterium; conditions: read-out: Kd estimate (Kd = koff/kon); from fitted on- and off-rate constants
T1 sequence (P14779 1-1049): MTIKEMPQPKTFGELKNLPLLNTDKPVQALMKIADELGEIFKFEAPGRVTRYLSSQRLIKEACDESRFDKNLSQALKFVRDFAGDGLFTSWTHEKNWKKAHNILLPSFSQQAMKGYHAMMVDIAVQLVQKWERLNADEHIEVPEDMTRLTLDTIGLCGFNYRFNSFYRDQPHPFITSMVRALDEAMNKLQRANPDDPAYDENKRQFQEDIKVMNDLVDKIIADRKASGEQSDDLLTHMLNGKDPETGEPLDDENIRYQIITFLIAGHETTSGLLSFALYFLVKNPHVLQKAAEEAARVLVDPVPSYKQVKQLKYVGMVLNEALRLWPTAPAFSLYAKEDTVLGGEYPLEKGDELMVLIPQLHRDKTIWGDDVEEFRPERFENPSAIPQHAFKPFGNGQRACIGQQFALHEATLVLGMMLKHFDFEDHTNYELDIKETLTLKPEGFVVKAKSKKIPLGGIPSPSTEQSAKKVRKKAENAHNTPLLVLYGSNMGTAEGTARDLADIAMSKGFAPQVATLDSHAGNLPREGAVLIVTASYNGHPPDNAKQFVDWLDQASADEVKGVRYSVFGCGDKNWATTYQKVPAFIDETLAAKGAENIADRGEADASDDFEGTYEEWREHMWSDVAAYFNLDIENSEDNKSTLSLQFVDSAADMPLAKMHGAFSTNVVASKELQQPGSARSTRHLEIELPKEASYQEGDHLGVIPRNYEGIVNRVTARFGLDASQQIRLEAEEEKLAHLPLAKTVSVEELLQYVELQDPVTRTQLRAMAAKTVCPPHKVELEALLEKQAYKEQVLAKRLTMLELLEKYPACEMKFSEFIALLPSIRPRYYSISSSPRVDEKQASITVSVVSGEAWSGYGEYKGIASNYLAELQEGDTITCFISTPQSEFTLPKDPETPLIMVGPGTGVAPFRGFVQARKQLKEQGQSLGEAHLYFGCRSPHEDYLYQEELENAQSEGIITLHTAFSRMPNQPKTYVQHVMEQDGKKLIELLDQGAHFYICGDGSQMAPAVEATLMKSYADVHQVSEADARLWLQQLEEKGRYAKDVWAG

[3] = target: T1, P450BM-3; test: biochemical; type: binding
[4] = test system: ferrous P450BM-3; conditions: surrogate for O2; cited from earlier work
[5] = target: T1, P450BM-3; test: Steady-state NADPH oxidation; type: biochemical, Bacillus megaterium; conditions: for Km / kcat: rates of NADPH oxidation, hyperbolic fit, 23 °C
[6] = target: T1, P450BM-3; conditions: substrate-bound P450BM-3; cited from earlier work
[7] = test system: P450 102A2 (CYP102A2); test: Literature: NADPH oxidation and binding with dodecyl sulfate by P450 102A2; type: biochemical, B. subtilis; conditions: P450 102A2 at 37 °C vs P450BM-3 at 23 °C
[8] = target: T1, P450BM-3; type: biochemical, Bacillus megaterium; conditions: for site of hydroxylation: Jones oxidation, Baeyer-Villiger, LC-MS/MS
[9] = target: T1, P450BM-3; test: Pre-steady-state stopped-flow kinetics of substrate binding; set-up: species or system Bacillus megaterium; conditions: for eigenvalue (λ) of spectral change, single exponential fit: ΔA390
[10] = test system: P450 102A2 (CYP102A2); conditions: cited from earlier work
[11] = target: T1, P450BM-3; test: Burst experiment: stopped-flow NADPH oxidation with lauric acid; type: biochemical, Bacillus megaterium; conditions: 2 μM P450BM-3, 500 μM lauric acid, 50 μM NADPH
Summary of the method: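 In the stopped-flow instrument, enzyme (4 μM) premixed with 1 mM lauric acid was mixed with 100 μM NADPH, both in 50 mM potassium MOPS pH 7.5. Runs were at 23 °C in rapid-scanning mode, recording spectra from 332–565 nm with kinetic traces taken at individual wavelengths.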

[12] = target: T1, P450BM-3; conditions: cited from earlier work
[13] = target: T1, P450BM-3; conditions: read-out: Kd values in the previous literature; buffer conditions appear to affect these; cited from earlier work
[14] = read-out: Kd (spectral titration), 50 mM potassium MOPS pH 7.4, 23 °C
[15] = d0 vs d23 lauric acid, non-competitive, NADPH oxidation

CCOc1ccc2ccc(=O)oc2c1 [7-ethoxycoumarin]
KIEs for O-deethylation [1]: 6–17

CC(O)CCCCCCCCCC(=O)O (centres unmarked) [11-OH lauric acid]
Kd [2]: 11 µM | type of difference spectrum [3]: Type I | Kd [3, 14]: 8 ± 2 µM

[C-]#[O+] [CO]
rate constant for CO binding [4]: 1.6e+06 M⁻¹ s⁻¹

CCCCCCCCCCCCCCCC(=O)NCC(=O)O [N-palmitoylglycine]
Km [5]: 9 ± 2 µM | kcat [5]: 9.92 ± 0.667 s⁻¹ | rate of change of temperature-dependent spin equilibria [6]: ~ 800 s^−1

CCCCCCCCCCCCOS(=O)(=O)O [dodecyl sulfate]
fold lower specificity constant of P450 102A2 than P450BM-3 [7]: ~ 500 fold | Kd [3, 14]: 14 ± 2 µM | Km [5]: 28 ± 1 µM | kcat [5]: 16.3 ± 0.333 s⁻¹ | site of hydroxylation [8]: primarily ω−1 hydroxylation | eigenvalue (λ) of spectral change, single exponential fit ([9]; 2 μM dodecyl sulfate (final)): 127 s⁻¹ and 127 ± 4 s⁻¹ | eigenvalue (λ) of spectral change, single exponential fit ([9]; 200 μM dodecyl sulfate (final)): 51 ± 4 s⁻¹ | rate constant for substrate binding (kon), rough value ([9]; from binding rate and substrate concentration): 6e+07 M⁻¹ s⁻¹ | t1/2 of binding spectral changes ([9]; stopped-flow): 0.006 to 0.025 s | apparent specificity constant kcat/S0.5 ([10]; 37 °C): 1600 M⁻¹ s⁻¹ | Hill n value ([10]; spectral binding and NADPH oxidation): 5.7

CCCCCCCCCCCC(=O)O [lauric acid]
Kd [3, 14]: 29 µM | kinetic burst [11]: No burst was observed | rate of NADPH oxidation, steady-state portion ([11]; pH 7.5): 608 ± 4 min⁻¹ | KIE, ^D(V/K) [5, 15]: 0.79 ± 0.07 | KIE, ^DV [5, 15]: 1.19 ± 0.16 | KIEs, measured with multiple concentrations of d0/d23 laurate ([5]; depending on the assay method): ≤ 1.2 | kcat [5]: 19.33 ± 2.5 s⁻¹ | rate of reduction of iron from the ferric to the ferrous state [12]: 53 to 306 s⁻¹ | KIE from rates of formation of hydroxylated laurate products ([8]; LC-MS, 100 μM laurate, 180 second time point): 1.03 | Kd [13]: 27 to 390 µM

CCCCCCCCCCCCCC(=O)O [myristate]
Kd [3]: 12 µM | rate of reduction of iron from the ferric to the ferrous state [12]: 53 to 306 s⁻¹ | Kd [13]: 0.5 to 78 µM

CCCCCCCCCCCCCCCC(=O)O [palmitic acid, Palmitic acid]
rate of reduction of iron from the ferric to the ferrous state [12]: 53 to 306 s⁻¹

CCCCCCCCCCCCCCOS(=O)(=O)O [tetradecyl sulfate]
Kd [3]: 1.4 ± 0.1 µM | initial rate of disappearance of NADPH (A340) ([5]; with tetradecyl sulfate as substrate): 1.75 pmol/s | site of hydroxylation [8]: primarily ω−1 hydroxylation | NADPH oxidation accounted for as disappearance of the substrate ([8]; over the first 100 seconds): 97%

d23-Lauric acid [d23 lauric acid]
kcat [5]: 16.2 ± 0.5 s⁻¹
